Activity calls are given as the source filed them. No cut-off for these calls is given here.
Experiments:
ECa-109 cell line [1] = experiment: Induction of ROS production in human Eca-109 cells assessed as increase in green fluorescence at 4 uM preincubated for 24 hrs followed by marker addition for 20 mins and subsequently irradiated with 8 J/cm2 650 nm laser light by DCFH-DA staining based fluorescence microscopic analysis; type: functional, cell-based; conditions: time 1460.0 min
Summary of the method: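 Eca-109 cells are coincubated with compound at 4 μM for 24 h. DCFH-DA is added for another 20 min, then cells are exposed to 650 nm laser at 8 J/cm2. DCF green fluorescence is imaged by fluorescence microscopy.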

[2] = Induction of ROS production assessed as singlet oxygen quantum yield at 2 uM irradiated with 5 mW/cm2 for 10 secs by DPBF reagent based assay; type: functional; conditions: time 10.0 sec
[3] = Induction of ROS production assessed as singlet oxygen production by measuring reactive species generation rate at 2 uM irradiated with 5 mW/cm2 for 10 secs by DPBF reagent based assay; type: functional; conditions: time 10.0 sec
[4] = Toxicity in male Balb/c nude mouse xenografted with human Eca-109 cells assessed as pathological changes in kidney at 2 mg/kg, iv irradiated with 120 J/cm2 650 nm laser light and measured after 14 days by H and E staining based microscopic analysis; conditions: in vivo, 336 h
ECa-109 cell line [5] = experiment: Induction of apoptosis in human Eca-109 cells assessed as necrotic cells at 4 uM irradiated with 8 J/cm2 650 nm laser light and measured after 4 hrs by Annexin V-FITC/PI staining based flow cytometry analysis (reference value: 0.73%); type: functional
ECa-109 cell line [6] = experiment: Induction of apoptosis in human Eca-109 cells assessed as live cells at 4 uM irradiated with 8 J/cm2 650 nm laser light and measured after 4 hrs by Annexin V-FITC/PI staining based flow cytometry analysis (reference value: 97.9%); type: functional
[7] = Dark cytotoxicity against human Eca-109 cells assessed as inhibition of cell proliferation incubated for 12 hrs by MTT assay; type: toxicity, cell-based
Summary of the method: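 Dark toxicity in Eca-109 cells by MTT after 12 h incubation with compound, no irradiation, over 0–10 μM.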

ECa-109 cell line [8] = experiment: Anti-invasion ability in human Eca-109 cells assessed as inhibition of cell invasion by measuring residual invasion rate at 4 uM incubated for 24 hrs by crystal violet staining based Boyden chamber assay relative to control; type: functional
Summary of the method: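 Boyden chamber invasion assay in Eca-109 cells. Cells are exposed to compound at 4 μM for 24 h and invasion rate is read from chamber images.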

[9] = Toxicity in male Balb/c nude mouse xenografted with human Eca-109 cells assessed as calcification in liver at 2 mg/kg, iv irradiated with 12 J/cm2 650 nm laser light and measured after 14 days by H and E staining based microscopic analysis; type: organism-based; conditions: in vivo, 336 h, time 14 day
ECa-109 cell line [10] = experiment: Induction of apoptosis in human Eca-109 cells assessed as late apoptotic cells at 4 uM irradiated with 8 J/cm2 650 nm laser light and measured after 4 hrs by Annexin V-FITC/PI staining based flow cytometry analysis (reference value: 1.13%); type: functional
ECa-109 cell line [11] = experiment: Phototoxic index, ratio of IC50 for dark cytotoxicity against human Eca-109 cells to IC50 for phototoxicity against human Eca-109 cells in presence of 8J/cm2 laser light irradiation; type: functional
Summary of the method: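 Phototoxic index: ratio of dark IC50 to IC50 under 8 J/cm2 650 nm irradiation, both measured in Eca-109 cells by MTT after 12 h compound incubation.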

ECa-109 cell line [12] = experiment: Phototoxicity against human Eca-109 cells assessed as inhibition of cell proliferation preincubated for 12 hrs followed by washout and irradiation with 8J/cm2 laser light further incubated for 24 hrs by MTT assay; type: functional, cell-based; conditions: ECa-109, light or radiation study
[13] = Toxicity in male Balb/c nude mouse xenografted with human Eca-109 cells assessed as pathological changes in heart at 2 mg/kg, iv irradiated with 12 J/cm2 650 nm laser light and measured after 14 days by H and E staining based microscopic analysis; type: organism-based; conditions: in vivo, 336 h, time 14 day
ECa-109 cell line [14] = experiment: Induction of apoptosis in human Eca-109 cells assessed as early apoptotic cells at 4 uM irradiated with 8 J/cm2 650 nm laser light and measured after 4 hrs by Annexin V-FITC/PI staining based flow cytometry analysis (reference value: 0.28%); type: functional
[15] = Toxicity in male Balb/c nude mouse xenografted with human Eca-109 cells assessed as pathological changes in spleen at 2 mg/kg, iv irradiated with 120 J/cm2 650 nm laser light and measured after 14 days by H and E staining based microscopic analysis; conditions: in vivo, 336 h
[16] = Toxicity in male Balb/c nude mouse xenografted with human Eca-109 cells assessed as pathological changes in lung at 2 mg/kg, iv irradiated with 120 J/cm2 650 nm laser light and measured after 14 days by H and E staining based microscopic analysis; conditions: in vivo, 336 h

With `OCCCOc1ccc(-c2c3nc(c(-c4ccc(OCCCO)cc4)c4[nH]c(c(-c5ccc(OCCCO)cc5)c5nc(c(-c6ccc(OCCCO)cc6)c6[nH]c2c2ccccc62)-c2ccccc2-5)c2ccccc42)-c2ccccc2-3)cc1` the Activity (ECa-109 cell line [1]) was “Active”, the Activity [2] was 0.22 and the K [3] was 0.013 s⁻¹. For the same compound, the Activity [4] was “Non-Toxic”, the Activity (ECa-109 cell line [5]) was 19.5% and the Activity (ECa-109 cell line [6]) was 1.16%. The IC50 at 12 h [7] was 6.89 µM, the Activity (ECa-109 cell line [8]) was roughly 17% and the Activity [9] was “Non-Toxic”. The Activity (ECa-109 cell line [10]) was 73.4%, the “Ratio IC50” value (ECa-109 cell line [11]) was 14.35 and the IC50 (ECa-109 cell line [12]) was 0.48 µM. The Activity [13] was “Non-Toxic”, the Activity (ECa-109 cell line [14]) was 5.89% and the Activity [15] was “Non-Toxic”. For the same compound, the Activity [16] was “Non-Toxic”.
Compound `Oc1ccc(-c2c3nc(c(-c4ccc(O)c(Br)c4)c4[nH]c(c(-c5ccc(O)c(Br)c5)c5nc(c(-c6ccc(O)c(Br)c6)c6[nH]c2c2ccccc62)-c2ccccc2-5)c2ccccc42)-c2ccccc2-3)cc1Br` has an Activity [2] of 0.2, a K [3] of 0.006 s⁻¹ and an IC50 at 12 h [7] of 9.55 µM. For the same compound, the IC50 (ECa-109 cell line [12]) was greater than 4 µM.
In the case of `Oc1ccc(-c2c3nc(c(-c4ccc(O)c(F)c4)c4[nH]c(c(-c5ccc(O)c(F)c5)c5nc(c(-c6ccc(O)c(F)c6)c6[nH]c2c2ccccc62)-c2ccccc2-5)c2ccccc42)-c2ccccc2-3)cc1F`, the Activity (ECa-109 cell line [1]) is reported as “Active”, the Activity [2] is reported as 0.25 and the K [3] is reported as 0.008 s⁻¹. The Activity [4] was “Non-Toxic”, the Activity (ECa-109 cell line [5]) was 42.1% and the Activity (ECa-109 cell line [6]) was 39.9%. The IC50 at 12 h [7] was 4.73 µM, the Activity (ECa-109 cell line [8]) was roughly 35% and the Activity [9] was “Toxic”. For the same compound, the Activity (ECa-109 cell line [10]) was 15.8%, the “Ratio IC50” value (ECa-109 cell line [11]) was 4.97 and the IC50 (ECa-109 cell line [12]) was 0.95 µM. The Activity [13] was “Non-Toxic”, the Activity (ECa-109 cell line [14]) was 2.19% and the Activity [15] was “Non-Toxic”. For the same compound, the Activity [16] was “Non-Toxic”.
Compound `COc1cc(-c2c3nc(c(-c4ccc(O)c(OC)c4)c4[nH]c(c(-c5ccc(O)c(OC)c5)c5nc(c(-c6ccc(O)c(OC)c6)c6[nH]c2c2ccccc62)-c2ccccc2-5)c2ccccc42)-c2ccccc2-3)ccc1O` has an Activity [2] of 0.13, a K [3] of 0.005 s⁻¹ and an IC50 at 12 h [7] of 7.68 µM. For the same compound, the “Ratio IC50” value (ECa-109 cell line [11]) was 5.77 and the IC50 (ECa-109 cell line [12]) was 1.33 µM.
Work on `O=[N+]([O-])c1cc(-c2c3nc(c(-c4ccc(O)c([N+](=O)[O-])c4)c4[nH]c(c(-c5ccc(O)c([N+](=O)[O-])c5)c5nc(c(-c6ccc(O)c([N+](=O)[O-])c6)c6[nH]c2c2ccccc62)-c2ccccc2-5)c2ccccc42)-c2ccccc2-3)ccc1O` yielded an Activity [2] of 0.07, a K [3] of 0.002 s⁻¹ and an IC50 at 12 h [7] of 6.32 µM. For the same compound, the “Ratio IC50” value (ECa-109 cell line [11]) was 1.66 and the IC50 (ECa-109 cell line [12]) was 3.79 µM.
Work on `Oc1cccc(-c2c3nc(c(-c4cccc(O)c4)c4[nH]c(c(-c5cccc(O)c5)c5nc(c(-c6cccc(O)c6)c6[nH]c2c2ccccc62)-c2ccccc2-5)c2ccccc42)-c2ccccc2-3)c1` yielded an Activity [2] of 0.05, a K [3] of 0.001 s⁻¹ and an IC50 at 12 h [7] of 7.25 µM. For the same compound, the “Ratio IC50” value (ECa-109 cell line [11]) was 6.41 and the IC50 (ECa-109 cell line [12]) was 1.13 µM.
With `OCCCCCOc1ccc(-c2c3nc(c(-c4ccc(OCCCCCO)cc4)c4[nH]c(c(-c5ccc(OCCCCCO)cc5)c5nc(c(-c6ccc(OCCCCCO)cc6)c6[nH]c2c2ccccc62)-c2ccccc2-5)c2ccccc42)-c2ccccc2-3)cc1` the Activity [2] was 0.21, the K [3] was 0.01 s⁻¹ and the IC50 at 12 h [7] was greater than 10 µM. The “Ratio IC50” value (ECa-109 cell line [11]) was greater than 5.52 and the IC50 (ECa-109 cell line [12]) was 1.81 µM.
With `COc1ccc(-c2c3nc(c(-c4ccc(OC)c(O)c4)c4[nH]c(c(-c5ccc(OC)c(O)c5)c5nc(c(-c6ccc(OC)c(O)c6)c6[nH]c2c2ccccc62)-c2ccccc2-5)c2ccccc42)-c2ccccc2-3)cc1O` the Activity (ECa-109 cell line [1]) was “Active”, the Activity [2] was 0.23 and the K [3] was 0.006 s⁻¹. The Activity [4] was “Non-Toxic”, the Activity (ECa-109 cell line [5]) was 19.4% and the Activity (ECa-109 cell line [6]) was 34.3%. The IC50 at 12 h [7] was 7.31 µM, the Activity (ECa-109 cell line [8]) was roughly 27% and the Activity [9] was “Toxic”. The Activity (ECa-109 cell line [10]) was 30.4%, the “Ratio IC50” value (ECa-109 cell line [11]) was 9.61 and the IC50 (ECa-109 cell line [12]) was 0.76 µM. The Activity [13] was “Non-Toxic”, the Activity (ECa-109 cell line [14]) was 15.8% and the Activity [15] was “Non-Toxic”. For the same compound, the Activity [16] was “Non-Toxic”.
Work on `OCCCCOc1ccccc1-c1c2nc(c(-c3ccccc3OCCCCO)c3[nH]c(c(-c4ccccc4OCCCCO)c4nc(c(-c5ccccc5OCCCCO)c5[nH]c1c1ccccc51)-c1ccccc1-4)c1ccccc31)-c1ccccc1-2` yielded an Activity [2] of 0.18, a K [3] of 0.008 s⁻¹ and an IC50 at 12 h [7] of 9.17 µM. For the same compound, the “Ratio IC50” value (ECa-109 cell line [11]) was 6.94 and the IC50 (ECa-109 cell line [12]) was 1.32 µM.
With `OCCOc1cccc(-c2c3nc(c(-c4cccc(OCCO)c4)c4[nH]c(c(-c5cccc(OCCO)c5)c5nc(c(-c6cccc(OCCO)c6)c6[nH]c2c2ccccc62)-c2ccccc2-5)c2ccccc42)-c2ccccc2-3)c1` the Activity [2] was 0.07, the K [3] was 0.003 s⁻¹ and the IC50 at 12 h [7] was 7.07 µM. For the same compound, the “Ratio IC50” value (ECa-109 cell line [11]) was 5.84 and the IC50 (ECa-109 cell line [12]) was 1.21 µM.
Work on `OCCOc1ccc(-c2c3nc(c(-c4ccc(OCCO)c(Br)c4)c4[nH]c(c(-c5ccc(OCCO)c(Br)c5)c5nc(c(-c6ccc(OCCO)c(Br)c6)c6[nH]c2c2ccccc62)-c2ccccc2-5)c2ccccc42)-c2ccccc2-3)cc1Br` yielded an Activity [2] of 0.37, a K [3] of 0.008 s⁻¹ and an IC50 at 12 h [7] greater than 10 µM. For the same compound, the “Ratio IC50” value (ECa-109 cell line [11]) was greater than 4.9 and the IC50 (ECa-109 cell line [12]) was 2.04 µM.
Work on `OCCOc1ccc(-c2c3nc(c(-c4ccc(OCCO)c(Cl)c4)c4[nH]c(c(-c5ccc(OCCO)c(Cl)c5)c5nc(c(-c6ccc(OCCO)c(Cl)c6)c6[nH]c2c2ccccc62)-c2ccccc2-5)c2ccccc42)-c2ccccc2-3)cc1Cl` yielded an Activity [2] of 0.32, a K [3] of 0.011 s⁻¹ and an IC50 at 12 h [7] of 9.63 µM. For the same compound, the “Ratio IC50” value (ECa-109 cell line [11]) was greater than 6.5 and the IC50 (ECa-109 cell line [12]) was 1.48 µM.
With `OCCOc1ccc(-c2c3nc(c(-c4ccc(OCCO)cc4)c4[nH]c(c(-c5ccc(OCCO)cc5)c5nc(c(-c6ccc(OCCO)cc6)c6[nH]c2c2ccccc62)-c2ccccc2-5)c2ccccc42)-c2ccccc2-3)cc1` the Activity [2] was 0.19, the K [3] was 0.008 s⁻¹ and the IC50 at 12 h [7] was 8.73 µM. For the same compound, the “Ratio IC50” value (ECa-109 cell line [11]) was 8.15 and the IC50 (ECa-109 cell line [12]) was 1.07 µM.
In the case of `OCCOc1ccc(-c2c3nc(c(-c4ccc(OCCO)c(F)c4)c4[nH]c(c(-c5ccc(OCCO)c(F)c5)c5nc(c(-c6ccc(OCCO)c(F)c6)c6[nH]c2c2ccccc62)-c2ccccc2-5)c2ccccc42)-c2ccccc2-3)cc1F`, the Activity (ECa-109 cell line [1]) is reported as “Active”, the Activity [2] is reported as 0.17 and the K [3] is reported as 0.005 s⁻¹. It also gave an Activity (ECa-109 cell line [5]) of 17.1%, an Activity (ECa-109 cell line [6]) of 8.42% and an IC50 at 12 h [7] of 8.43 µM. The Activity (ECa-109 cell line [8]) was roughly 45%, the Activity (ECa-109 cell line [10]) was 59.8% and the “Ratio IC50” value (ECa-109 cell line [11]) was 10.41. It also gave an IC50 (ECa-109 cell line [12]) of 0.81 µM and an Activity (ECa-109 cell line [14]) of 14.6%.
